Data from ChEMBL document CHEMBL1137696, “Preparation and in vitro evaluation of benzylsulfanyl benzoxazole derivatives as potential antituberculosis agents” (2009).
≈ marks a conversion by molar mass, not a printed value.

Experiments:
Format in all cases: functional
[1] = tested on: Mycobacterium tuberculosis; assay: Antimycobacterial activity against Mycobacterium tuberculosis CNCTC My 331/88 after 14 days by micromethod; details: CNCTC My 331/88, 336 h
Outline: (§1)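 MIC by micromethod in Šula semisynthetic medium. Compounds added as DMSO solutions at 1000, 500, 250, 125, 62, 32, 16, 8, 4 and 2 µmol/L. Incubated at 37 °C and read at 14 and 21 days. MIC taken as the lowest concentration that inhibited mycobacterial growth, expressed in µmol/L. INH run as standard. Strains from CNCTC.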

[2] = tested on: Mycobacterium tuberculosis; assay: Antimycobacterial activity against Mycobacterium tuberculosis CNCTC My 331/88 after 21 days by micromethod; details: CNCTC My 331/88, 504 h; outline: as §1
[3] = tested on: Mycobacterium kansasii; assay: Antimycobacterial activity against Mycobacterium kansasii CNCTC My 235/80 after 7 days by micromethod; details: CNCTC My 235/80, 168 h
Outline: (§2)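 Micromethod MIC in Šula semisynthetic medium, with compounds added as DMSO solutions at 1000, 500, 250, 125, 62, 32, 16, 8, 4 and 2 µmol/L. Cultures were incubated at 37 °C, and M. kansasii was read at 7, 14 and 21 days. MIC is the lowest concentration at which mycobacterial growth was inhibited. INH served as standard. Strain 6509/96 was a clinical isolate.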

[4] = tested on: Mycobacterium kansasii; assay: Antimycobacterial activity against Mycobacterium kansasii CNCTC My 235/80 after 14 days by micromethod; details: CNCTC My 235/80, 336 h; outline: as §2
[5] = tested on: Mycobacterium kansasii; assay: Antimycobacterial activity against Mycobacterium kansasii CNCTC My 235/80 after 21 days by micromethod; details: CNCTC My 235/80, 504 h; outline: as §2
[6] = tested on: Mycobacterium kansasii; assay: Antimycobacterial activity against Mycobacterium kansasii 6509/96 after 7 days by micromethod; details: 6509/96, 168 h; outline: as §2
[7] = tested on: Mycobacterium kansasii; assay: Antimycobacterial activity against Mycobacterium kansasii 6509/96 after 14 days by micromethod; details: 6509/96, 336 h; outline: as §2
[8] = tested on: Mycobacterium kansasii; assay: Antimycobacterial activity against Mycobacterium kansasii 6509/96 after 21 days by micromethod; details: 6509/96, 504 h; outline: as §2
[9] = tested on: Mycobacterium avium; assay: Antimycobacterial activity against Mycobacterium avium CNCTC My 330/88 after 14 days by micromethod; details: CNCTC My 330/88, 336 h; outline: as §1
[10] = tested on: Mycobacterium avium; assay: Antimycobacterial activity against Mycobacterium avium CNCTC My 330/88 after 21 days by micromethod; details: CNCTC My 330/88, 504 h; outline: as §1
[11] = tested on: K562; assay: Growth inhibition of human K562 cells
Outline: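 K-562 suspension cultures in microplates were exposed to 10 concentrations of compound. Each well was diluted 1:50 in CASYTON and counted with a CASY 1 electronic cell analyzer (150 µm aperture), using the mean of three successive 0.4 mL counts. GI50 is the point where the concentration-response curve of cell counts/mL relative to control crosses the 50% line.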

[12] = tested on: L929; assay: Growth inhibition of mouse L929 cells
Outline: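 Antiproliferative assay on adherent L-929 monolayers exposed to 10 concentrations of compound. Cells were fixed with glutaraldehyde, stained with 0.05% methylene blue for 15 min, washed, and the dye eluted with 0.33 N HCl. OD was read at 630 nm, and GI50 is the concentration giving 50% growth inhibition.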

[13] = tested on: HeLa; assay: Cytotoxicity against human HeLa cells
Outline: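 Adherent HeLa monolayers were incubated with 10 concentrations of compound, then glutaraldehyde-fixed and stained with 0.05% methylene blue for 15 min. After gentle washing, the stain was eluted with 0.33 N HCl and absorbance read at 630 nm. CC50 is the concentration causing 50% cytotoxic (lytic) effect.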

SMILES: Fc1ccc(CSc2nc3ccccc3o2)cc1F
- MIC [1]: 125 µM (≈ 34.7 µg/mL)
- MIC [2]: 125 µM (≈ 34.7 µg/mL)
- MIC [3]: 62 µM (≈ 17.2 µg/mL)
- MIC [4]: 125 µM (≈ 34.7 µg/mL)
- MIC [5]: 125 µM (≈ 34.7 µg/mL)
- MIC [6]: 32 µM (≈ 8.87 µg/mL)
- MIC [7]: 62 µM (≈ 17.2 µg/mL)
- MIC [8]: 125 µM (≈ 34.7 µg/mL)
- MIC [9]: 62 µM (≈ 17.2 µg/mL)
- MIC [10]: 125 µM (≈ 34.7 µg/mL)

SMILES: Brc1cccc(CSc2nc3ccccc3o2)c1
- MIC [1]: 125 µM (≈ 40 µg/mL)
- MIC [2]: 250 µM (≈ 80.1 µg/mL)
- MIC [3]: 32 µM (≈ 10.2 µg/mL)
- MIC [4]: 32 µM (≈ 10.2 µg/mL)
- MIC [5]: 62 µM (≈ 19.9 µg/mL)
- MIC [6]: 32 µM (≈ 10.2 µg/mL)
- MIC [7]: 32 µM (≈ 10.2 µg/mL)
- MIC [8]: 62 µM (≈ 19.9 µg/mL)
- MIC [9]: 32 µM (≈ 10.2 µg/mL)
- MIC [10]: 32 µM (≈ 10.2 µg/mL)

SMILES: Fc1ccccc1CSc1nc2ccccc2o1
- MIC [1]: 125 µM (≈ 32.4 µg/mL)
- MIC [2]: 250 µM (≈ 64.8 µg/mL)
- MIC [3]: 32 µM (≈ 8.3 µg/mL)
- MIC [4]: 32 µM (≈ 8.3 µg/mL)
- MIC [5]: 62 µM (≈ 16.1 µg/mL)
- MIC [6]: 32 µM (≈ 8.3 µg/mL)
- MIC [7]: 32 µM (≈ 8.3 µg/mL)
- MIC [8]: 62 µM (≈ 16.1 µg/mL)
- MIC [9]: 62 µM (≈ 16.1 µg/mL)
- MIC [10]: 62 µM (≈ 16.1 µg/mL)

SMILES: c1ccc(CSc2nc3ccccc3o2)cc1
- MIC [1]: 250 µM (≈ 60.3 µg/mL)
- MIC [2]: 500 µM (≈ 121 µg/mL)
- MIC [3]: 125 µM (≈ 30.2 µg/mL)
- MIC [4]: 250 µM (≈ 60.3 µg/mL)
- MIC [5]: 250 µM (≈ 60.3 µg/mL)
- MIC [6]: 32 µM (≈ 7.72 µg/mL)
- MIC [7]: 125 µM (≈ 30.2 µg/mL)
- MIC [8]: 250 µM (≈ 60.3 µg/mL)
- MIC [9]: 62 µM (≈ 15 µg/mL)
- MIC [10]: 125 µM (≈ 30.2 µg/mL)

SMILES: O=[N+]([O-])c1cccc(CSc2nc3ccccc3o2)c1
- MIC [1]: > 62 µM
- MIC [2]: 125 µM (≈ 35.8 µg/mL)
- MIC [3]: 32 µM (≈ 9.16 µg/mL)
- MIC [4]: > 32 µM
- MIC [5]: > 32 µM
- MIC [6]: 32 µM (≈ 9.16 µg/mL)
- MIC [7]: 32 µM (≈ 9.16 µg/mL)
- MIC [8]: > 32 µM
- MIC [9]: > 32 µM
- MIC [10]: > 62 µM

SMILES: Fc1ccc(CSc2nc3ccccc3o2)cc1
- MIC [1]: 250 µM (≈ 64.8 µg/mL)
- MIC [2]: 500 µM (≈ 130 µg/mL)
- MIC [3]: 32 µM (≈ 8.3 µg/mL)
- MIC [4]: 62 µM (≈ 16.1 µg/mL)
- MIC [5]: 125 µM (≈ 32.4 µg/mL)
- MIC [6]: 62 µM (≈ 16.1 µg/mL)
- MIC [7]: 62 µM (≈ 16.1 µg/mL)
- MIC [8]: 125 µM (≈ 32.4 µg/mL)
- MIC [9]: 62 µM (≈ 16.1 µg/mL)
- MIC [10]: 62 µM (≈ 16.1 µg/mL)

SMILES: Clc1ccc(CSc2nc3ccccc3o2)cc1Cl
- MIC [1]: > 125 µM
- MIC [2]: > 250 µM
- MIC [3]: 32 µM (≈ 9.93 µg/mL)
- MIC [4]: 62 µM (≈ 19.2 µg/mL)
- MIC [5]: 125 µM (≈ 38.8 µg/mL)
- MIC [6]: 62 µM (≈ 19.2 µg/mL)
- MIC [7]: 62 µM (≈ 19.2 µg/mL)
- MIC [8]: 125 µM (≈ 38.8 µg/mL)
- MIC [9]: 62 µM (≈ 19.2 µg/mL)
- MIC [10]: 62 µM (≈ 19.2 µg/mL)

SMILES: Clc1ccccc1CSc1nc2ccccc2o1
- MIC [1]: > 250 µM
- MIC [2]: > 250 µM
- MIC [3]: 32 µM (≈ 8.82 µg/mL)
- MIC [4]: 32 µM (≈ 8.82 µg/mL)
- MIC [5]: 62 µM (≈ 17.1 µg/mL)
- MIC [6]: 62 µM (≈ 17.1 µg/mL)
- MIC [7]: 62 µM (≈ 17.1 µg/mL)
- MIC [8]: 125 µM (≈ 34.5 µg/mL)
- MIC [9]: 125 µM (≈ 34.5 µg/mL)
- MIC [10]: 125 µM (≈ 34.5 µg/mL)

SMILES: NC(=S)c1ccc(CSc2nc3ccccc3o2)cc1
- MIC [1]: 8 µM (≈ 2.4 µg/mL)
- MIC [2]: 16 µM (≈ 4.81 µg/mL)
- MIC [3]: 8 µM (≈ 2.4 µg/mL)
- MIC [4]: 16 µM (≈ 4.81 µg/mL)
- MIC [5]: 16 µM (≈ 4.81 µg/mL)
- MIC [6]: 8 µM (≈ 2.4 µg/mL)
- MIC [7]: 16 µM (≈ 4.81 µg/mL)
- MIC [8]: 16 µM (≈ 4.81 µg/mL)
- MIC [9]: 32 µM (≈ 9.61 µg/mL)
- MIC [10]: 32 µM (≈ 9.61 µg/mL)
- GI50 [11]: 9.4 µg/mL (≈ 31.3 µM)
- GI50 [12]: 23.8 µg/mL (≈ 79.2 µM)
- CC50 [13]: 23.6 µg/mL (≈ 78.6 µM)

SMILES: O=[N+]([O-])c1ccccc1CSc1nc2ccccc2o1
- MIC [1]: > 250 µM
- MIC [2]: > 250 µM
- MIC [3]: 125 µM (≈ 35.8 µg/mL)
- MIC [4]: 125 µM (≈ 35.8 µg/mL)
- MIC [5]: > 125 µM
- MIC [6]: 62 µM (≈ 17.8 µg/mL)
- MIC [7]: > 62 µM
- MIC [8]: > 62 µM
- MIC [9]: > 125 µM
- MIC [10]: > 125 µM

SMILES: NNC(=O)c1ccncc1 [ISONIAZID]
- MIC [1]: 0.5 µM (≈ 0.0686 µg/mL)
- MIC [2]: 1 µM (≈ 0.137 µg/mL)
- MIC [3]: > 250 µM
- MIC [4]: > 250 µM
- MIC [5]: > 250 µM
- MIC [6]: 2 µM (≈ 0.274 µg/mL)
- MIC [7]: 2 µM (≈ 0.274 µg/mL)
- MIC [8]: 4 µM (≈ 0.549 µg/mL)
- MIC [9]: > 250 µM
- MIC [10]: > 250 µM

SMILES: Fc1cccc(CSc2nc3ccccc3o2)c1
- MIC [1]: 62 µM (≈ 16.1 µg/mL)
- MIC [2]: 125 µM (≈ 32.4 µg/mL)
- MIC [3]: 32 µM (≈ 8.3 µg/mL)
- MIC [4]: 62 µM (≈ 16.1 µg/mL)
- MIC [5]: 125 µM (≈ 32.4 µg/mL)
- MIC [6]: 32 µM (≈ 8.3 µg/mL)
- MIC [7]: 32 µM (≈ 8.3 µg/mL)
- MIC [8]: 62 µM (≈ 16.1 µg/mL)
- MIC [9]: 32 µM (≈ 8.3 µg/mL)
- MIC [10]: 32 µM (≈ 8.3 µg/mL)

SMILES: COc1ccc(CSc2nc3ccccc3o2)cc1
- MIC [1]: 62 µM (≈ 16.8 µg/mL)
- MIC [2]: 125 µM (≈ 33.9 µg/mL)
- MIC [3]: 32 µM (≈ 8.68 µg/mL)
- MIC [4]: 32 µM (≈ 8.68 µg/mL)
- MIC [5]: 62 µM (≈ 16.8 µg/mL)
- MIC [6]: 32 µM (≈ 8.68 µg/mL)
- MIC [7]: 32 µM (≈ 8.68 µg/mL)
- MIC [8]: 62 µM (≈ 16.8 µg/mL)
- MIC [9]: 32 µM (≈ 8.68 µg/mL)
- MIC [10]: 62 µM (≈ 16.8 µg/mL)

SMILES: FC(F)(F)c1cc(CSc2nc3ccccc3o2)cc(C(F)(F)F)c1
- MIC [1]: 62 µM (≈ 23.4 µg/mL)
- MIC [2]: 125 µM (≈ 47.2 µg/mL)
- MIC [3]: 62 µM (≈ 23.4 µg/mL)
- MIC [4]: 62 µM (≈ 23.4 µg/mL)
- MIC [5]: 125 µM (≈ 47.2 µg/mL)
- MIC [6]: 32 µM (≈ 12.1 µg/mL)
- MIC [7]: 32 µM (≈ 12.1 µg/mL)
- MIC [8]: 62 µM (≈ 23.4 µg/mL)
- MIC [9]: > 125 µM
- MIC [10]: > 125 µM
